This is an account of results in the array DNA melting data of Ke et al. (doi:10.1101/2024.01.08.574731).

Data set [1] can be described thus: melting temperature; fluorescence melt of hairpins on a sequencing array, two-state fit, raised by 9.35 °C to match UV melts. The conditions noted are these: sodium 0.088 M. The procedure, abridged: (§1)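 Melting temperature and folding enthalpy were derived from bootstrapped two-state fits. The fitted temperatures were raised by 9.35 °C to agree with UV melts, and four replicates were combined by inverse variance. The underlying data were Cy3 fluorescence images of library hairpins, with annealed Cy3 and quencher oligos, on a sequenced MiSeq flow cell in 50 mM Na-HEPES pH 8.0, 25 mM NaCl, taken in 2.5 °C steps up to 60 °C, normalised to pre-quench Cy3 and to control constructs.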

A short description of data set [2]: folding enthalpy; higher = less favourable; fluorescence melt of hairpins on a sequencing array, two-state fit. The conditions noted are these: sodium 0.088 M. Summed up:
as §1

As to GCGCACGGAAACATGCGC (((((.(....).))))), the Tm in data set [1] was 59 °C. The folding enthalpy in data set [2] is -37.5 kcal/mol.
As to GCGCACTCGAAAGAGCGC (((..(((....)))))), the Tm in data set [1] worked out at 57.1 °C. Also, the folding enthalpy in data set [2] was -23.6 kcal/mol.
The matching figures for GCGCAGCGAAAGCCACGC (((..((....))..))): 42.4 °C and -9.86 kcal/mol.
In the same order, the values of GCGCAGCGAAAGCCGTGC ((.(.((....)).).)) are 46.2 °C and -9.79 kcal/mol.
Consider GCGCAGCGAAAGCGGTGC ((.(.((....)).).)), for which the Tm in data set [1] was 61.5 °C. Also, in data set [2], the folding enthalpy was -16.5 kcal/mol.
As for GCGCAGCGAAAGCTTCGC (((.(((....))).))), the Tm in data set [1] was found to be 51.4 °C. Further, in data set [2], the folding enthalpy is -36.1 kcal/mol.
The matching figures for GCGCAGGGAAACCCGCAC (.((.((....)).)).): 37 °C and -17 kcal/mol.
The matching figures for GCGCATCGAAAGATACGC (((.(((....))).))): 54.5 °C and -38.6 kcal/mol.
Regarding GCGCATGGAAACACGCGC ((((.((....)).)))), in data set [1], the Tm worked out at 56.1 °C. Besides, in data set [2], the folding enthalpy is -40.4 kcal/mol.
Regarding GCGCATGGAAACATGCAC (.(((((....))))).), the Tm in data set [1] is 47.1 °C. The folding enthalpy in data set [2] was -12.5 kcal/mol.
In the same order, the values of GCGCATGGAAACGTGCGC (((((.(....).))))) are 66.6 °C and -41 kcal/mol.
Consider GCGCCACGAAAGTGTCGC (((.(((....))).))), for which, in data set [1], the Tm was 63.3 °C. Moreover, in data set [2], the folding enthalpy is -41.7 kcal/mol.
As to GCGCCAGCGAAAGCTCGC (((..(((....)))))), the Tm in data set [1] was found to be 45 °C. Moreover, the folding enthalpy in data set [2] is -8.39 kcal/mol.
Regarding GCGCCAGGAAACCAGCGC ((((..(....)..)))), in data set [1], the Tm came to 51.4 °C. Besides, in data set [2], the folding enthalpy was -26.4 kcal/mol.
In the same order, the values of GCGCCAGGAAACCGGCAC (.(((.(....).))).) are 37.4 °C and -16.6 kcal/mol.
In the case of GCGCCCGAAAGGGCCGC ((((((....))).))), the Tm in data set [1] stood at 68 °C. Also, the folding enthalpy in data set [2] was -11.5 kcal/mol.
For GCGCCCGAAAGGGTCCGC ((((((....)))..))), the Tm in data set [1] came out at 56.2 °C. For the same sequence, the folding enthalpy in data set [2] was -14.8 kcal/mol.
As for GCGCCCGAAAGGGTTCGC ((((((....)))..))), the Tm in data set [1] stood at 54.6 °C. Further, the folding enthalpy in data set [2] was -17.7 kcal/mol.
The matching figures for GCGCCCTCGAAAGAGCGC (((..(((....)))))): 54.3 °C and -32 kcal/mol.
The matching figures for GCGCCGCGAAAGCAGTGC ((.(.((....)).).)): 53.5 °C and -19.4 kcal/mol.
Consider GCGCCGCGAAAGCATCGC (((..((....))..))), for which the Tm in data set [1] is 51.2 °C. For the same sequence, in data set [2], the folding enthalpy is -17 kcal/mol.
Regarding GCGCCGCGAAAGCGTGGC ((..(((....)))..)), the Tm in data set [1] was 51.7 °C. For the same sequence, the folding enthalpy in data set [2] was -14.9 kcal/mol.
The matching figures for GCGCCGCGAAAGCTTCGC (((..((....))..))): 54.7 °C and -15.6 kcal/mol.
In the same order, the values of GCGCCGGGAAACCGGCAC (.(((((....))))).) are 53.4 °C and -8.63 kcal/mol.
Regarding GCGCCTACGAAAGTACGC (((..(((....)))))), the Tm in data set [1] stood at 42 °C. Moreover, in data set [2], the folding enthalpy is -27.8 kcal/mol.
The matching figures for GCGCCTCGAAAGAGCGC (((.(((....)))))): 67.4 °C and -35.9 kcal/mol.
In the same order, the values of GCGCCTGGAAACAGGTGC ((.((((....)))).)) are 64.2 °C and -46.6 kcal/mol.
In the same order, the values of GCGCCTGGAAACGGGTGC ((.((.(....).)).)) are 52.3 °C and -46.3 kcal/mol.
Turning to GCGCGAGGAAACTCACGC (((.(((....))).))), the Tm in data set [1] worked out at 53.8 °C. For the same sequence, the folding enthalpy in data set [2] was -38.2 kcal/mol.
The matching figures for GCGCGCGAAAGCGACCGC ((((((....)))..))): 54.3 °C and -16.8 kcal/mol.
